Results on three compounds are retold here after ChEMBL document CHEMBL2046305, “Discovery of selective menaquinone biosynthesis inhibitors against Mycobacterium tuberculosis” (J Med Chem, 2012).

The test system of series [1] is Escherichia coli. The series is described as follows: Growth inhibition of Escherichia coli Seattle ATCC 25922 at 5 to 10 ug/ml by microplate alamar blue assay. Type of series: functional, organism-based.
Series [2] in a line: Inhibition of Mycobacterium tuberculosis MenA using [3H]farnesyl and DHNA as substrate after 2 hrs. An outline of the steps: (§1)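 Membrane fraction from mid-log cultures in 7H9/OADC, washed in saline, sonicated in MOPS pH 8/sucrose/MgCl2/2-mercaptoethanol buffer, spun 15,000 g then 200,000 g; the fraction was the enzyme source. DHNA (500 μM stock), MgCl2, 0.1% CHAPS, Tris pH 8, farnesyl diphosphate (200 μM stock) and inhibitor, 2 h at 37 °C. Quenched with 0.1 M AcOH/MeOH, extracted with hexanes, DMMK measured.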

In series [3] the test system is Escherichia coli. The series is described as follows: Growth inhibition of Escherichia coli Seattle ATCC 25922 at 5 to 10 ug/ml by microplate alamar blue assay in presence of 50 uM VK2. The class given is functional, organism-based. An outline of the steps: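 E. coli grown with inhibitor under anaerobic conditions; rescue tested by supplementing with menaquinone (VK2, 50 μM).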
(In general: Resazurin is reduced to fluorescent resorufin, in cell work by metabolically active cells.)

For series [4], the system named is Staphylococcus aureus. Kind of series: Antibacterial activity against Staphylococcus aureus Seattle 1945 ATCC 25923 by agar plate diffusion method. The class given is functional.
The test system of series [5] is Mycobacterium tuberculosis. The series is described as follows: Antibacterial activity against Mycobacterium tuberculosis H37Rv ATCC 27294 by microplate alamar blue assay. The class given is functional. An outline of the steps:
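Colorimetric microplate assay run under aerobic conditions; growth scored by the colour change of resazurin. Compounds showing at least 90% inhibition in a preliminary screen were retested at lower concentrations to give the MIC.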

For series [6], the system named is Escherichia coli. The series is described as follows: Antibacterial activity against Escherichia coli Seattle ATCC 25922 at 12.5 ug/ml by oxygen consumption assay. The class given is functional, organism-based.
Series [7] has as its system Staphylococcus aureus. Kind of series: Inhibition of Staphylococcus aureus MenA using [3H]farnesyl and DHNA as substrate at 100 uM after 2 hrs. An outline of the steps: as §1
The test system of series [8] is Mycobacterium tuberculosis. Kind of series: Inhibition of Mycobacterium tuberculosis MenA using [3H]farnesyl and DHNA as substrate at 100 uM after 2 hrs. An outline of the steps: as §1
Series [9] concerns Mycobacterium tuberculosis. Kind of series: Antibacterial activity against non-replicating Mycobacterium tuberculosis H37Rv ATCC 27294 by low oxygen recovery assay. The class given is functional.
Series [10] concerns Mycobacterium tuberculosis. Kind of series: Ratio of MIC for rifampicin to compound MIC for non-replicating Mycobacterium tuberculosis H37Rv ATCC 27294 by low oxygen recovery assay. The class given is functional.
Series [11] deals with HepG2. Kind of series: Cytotoxicity against human HepG2 cells after 72 hrs by MTT assay. The class given is cell-based. The note with it: HepG2, 72 h. In outline: (§2)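 Cell viability after 72 h exposure, tested at 10 times the H37Rv MIC; read-out was cellular conversion of MTT into formazan.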
The subject of series [12] is Vero. Kind of series: Cytotoxicity against african green monkey Vero cells after 72 hrs by MTT assay. Type of series: cell-based. To be noted: Chlorocebus sabaeus. In outline:
as §2

For series [13], the system named is Mycolicibacterium smegmatis. The series is described as follows: Antibacterial activity against Mycobacterium smegmatis by microplate alamar blue assay. The class given is functional.
In series [14] the test system is Mycobacterium intracellulare. Kind of series: Antibacterial activity against Mycobacterium intracellulare ATCC 15984 by microplate alamar blue assay. The class given is functional.
A short description of series [15]: Selectivity ratio of IC50 for african green monkey Vero cells to IC50 for Mycobacterium tuberculosis […]. Type of series: ADME, cell-based. The note with it: read-out: Ratio IC50.
The nature of series [16]: Selectivity ratio of IC50 for human HepG2 cells to IC50 for Mycobacterium tuberculosis […]. To be noted: read-out: Ratio IC50. Type of series: ADME, cell-based.

The structures appear in SMILES notation. In brackets after ≈: the same amount, converted by molar mass. Activity calls are given as the source filed them. The rule behind the calls is not given here. A value given as a limit tells only on which side of the number the result lay.

As usually defined, the IC50 is the concentration at which inhibition is half-maximal. A word on the MIC: it is the lowest concentration that inhibits growth of the organism. Consider `CCCCCC[C@@H](CN1CCC(COc2ccc(C(=O)c3ccc(Cl)cc3)c(Cl)c2)CC1)OC(N)=O`, for which the “growth inhibition (GI)” value in series [1] is “Active”. This compound displayed an IC50 in [2] of 1500 nM. Besides, in series [3], the “growth inhibition (GI)” value was “inactive”. For the same compound, the values for the MIC in [4], in [5] and in [9] were over 60 µg/mL, 1.5 µg/mL (≈ 2.8 µM) and 1.45 µg/mL (≈ 2.71 µM), respectively. Also, in series [6], the outcome was Active. The inhibition entry in series [7] was “inactive”. In series [8], the inhibition result was “Active”.
For the compound `CCCCCC[C@H](CN1CCC(COc2cccc(C(=O)c3ccc(Cl)cc3)c2)CC1)OC(N)=O`, the “growth inhibition (GI)” value in series [1] was “Active”. Besides, in [10], the Ratio is recorded as 1.7. Moreover, the IC50 in [2] is 1500 nM; in series [11], 7.5 µg/mL (≈ 15 µM); in series [12], 7.5 µg/mL (≈ 15 µM). Further, the “growth inhibition (GI)” value in series [3] was “inactive”. Moreover, the minimum inhibitory concentration (MIC) was 6.5 µg/mL (≈ 13 µM) in [13]; over 60 µg/mL in [4]; 2.31 µg/mL (≈ 4.61 µM) in [5]; 6.5 µg/mL (≈ 13 µM) in series [14]; 0.85 µg/mL (≈ 1.7 µM) in series [9]. In addition, the result in series [6] was Active. For the same compound, in [7], the inhibition entry is “inactive”. The inhibition result in series [8] is “Active”.
Turning to `CCCCCC[C@H](CN1CCC(COc2cccc(/C(=N\OC)c3ccc(Cl)cc3)c2)CC1)OC(N)=O`, in series [1], the “growth inhibition (GI)” value is “Active”. Besides, the results for the half-maximal inhibitory concentration (IC50) in [2], in series [11] and in series [12] were 1200 nM, 25 µg/mL (≈ 47.2 µM) and 25 µg/mL (≈ 47.2 µM), respectively. Moreover, the “growth inhibition (GI)” value in [3] is “inactive”. Further, the MIC in series [13] was 6.5 µg/mL (≈ 12.3 µM); in series [4], over 60 µg/mL; in [5] it was 2.31 µg/mL (≈ 4.36 µM); in series [14], 6.5 µg/mL (≈ 12.3 µM); in [9] it was 0.85 µg/mL (≈ 1.6 µM). Besides, the selectivity ratio in series [15] and in series [16] was over 10 each time. In addition, in series [7], the inhibition entry was “inactive”. Also, in series [8], the inhibition entry is “Active”.
